ChEMBL document CHEMBL3785059, “LC-MS-Guided Isolation of Penicilfuranone A: A New Antifibrotic Furancarboxylic Acid from the Plant Endophytic Fungus Penicillium sp. sh18” (J Nat Prod, 2016)
Activity calls are given as the source filed them. The rule behind the calls is not given here.

What was measured:
[1] = tested on: LX2; assay: Inhibition of TGF-beta-induced vimentin expression in human LX2 cells at 10 uM after 48 hrs by Western blot analysis; type: functional, cell-based
Method in brief: (§1)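 Rat HSC-T6 (RPMI 1640) or human LX-2 (DMEM) cells, passages 18-25, at 70% confluence were serum-deprived for 24 h. After 2 h pretreatment with agent or DMSO vehicle, TGF-β1 was added without washing at a final 10 ng/mL for 48 h. Whole-cell lysates (30 μg) were blotted for vimentin, with β-actin as the loading control.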

[2] = target: T1, Mothers against decapentaplegic homolog 2/homolog 3 (Homo sapiens) (UniProt P84022+Q15796); assay: Inhibition of TGF-beta1-induced Smad2/3 phosphorylation in human LX2 cells at 10 uM after 1 hr by Western blot analysis; type: cell-based
T1 sequence (P84022 whole entry, looked up): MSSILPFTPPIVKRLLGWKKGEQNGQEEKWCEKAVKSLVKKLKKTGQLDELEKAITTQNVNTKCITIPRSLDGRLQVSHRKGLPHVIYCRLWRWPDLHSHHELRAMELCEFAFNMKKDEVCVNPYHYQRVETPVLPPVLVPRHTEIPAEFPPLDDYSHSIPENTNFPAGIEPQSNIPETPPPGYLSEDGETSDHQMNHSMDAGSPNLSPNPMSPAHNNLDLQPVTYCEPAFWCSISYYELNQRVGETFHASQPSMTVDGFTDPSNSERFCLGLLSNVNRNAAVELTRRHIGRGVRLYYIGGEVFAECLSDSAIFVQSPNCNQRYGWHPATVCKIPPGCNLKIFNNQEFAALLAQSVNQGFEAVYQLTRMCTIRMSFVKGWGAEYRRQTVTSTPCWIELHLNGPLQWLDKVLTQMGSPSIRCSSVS
T1 sequence (Q15796 whole entry, looked up): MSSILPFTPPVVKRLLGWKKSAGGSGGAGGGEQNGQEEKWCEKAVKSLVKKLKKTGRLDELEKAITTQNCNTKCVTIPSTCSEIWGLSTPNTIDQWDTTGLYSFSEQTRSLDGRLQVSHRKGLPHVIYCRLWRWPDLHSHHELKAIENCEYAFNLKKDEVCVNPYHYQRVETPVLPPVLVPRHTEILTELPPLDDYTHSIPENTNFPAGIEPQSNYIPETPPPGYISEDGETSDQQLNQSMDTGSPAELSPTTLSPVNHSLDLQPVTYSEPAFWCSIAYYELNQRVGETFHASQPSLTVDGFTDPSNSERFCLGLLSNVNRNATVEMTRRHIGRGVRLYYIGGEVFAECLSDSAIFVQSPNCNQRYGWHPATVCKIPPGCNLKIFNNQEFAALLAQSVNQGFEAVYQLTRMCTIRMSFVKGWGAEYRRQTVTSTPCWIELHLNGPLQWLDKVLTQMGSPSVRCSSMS
Method in brief: (§2)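 HSC-T6 (rat; RPMI 1640) or LX-2 (human; DMEM) cells with 10% FBS, passages 18-25, were grown to 70% confluence and serum-starved 24 h. They were preincubated 2 h with test agent or DMSO, then exposed to TGF-β1 at a final 10 ng/mL for 1 h. Blots of 30 μg lysate were probed for phospho-Smad2/3 and Smad7, then reprobed for total Smad2/3 and β-actin.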

[3] = target: T2, Mothers against decapentaplegic homolog 2/homolog 3 (Rattus norvegicus) (UniProt O70436+P84025); assay: Inhibition of TGF-beta1-induced Smad2/3 phosphorylation in rat HSC-T6 cells at 10 uM after 1 hr by Western blot analysis; type: cell-based; method in brief: as §2
T2 sequence (O70436 whole entry, looked up): as the sequence (Q15796 whole entry, looked up) above, with P90A, I93V, N154S counted along it
T2 sequence (P84025 whole entry, looked up): as the sequence (P84022 whole entry, looked up) above

[4] = tested on: HSC-T6; assay: Effect on Smad2/3 expression in rat HSC-T6 cells at 10 uM after 1 hr by Western blot analysis; type: functional, cell-based; method in brief: as §2
[5] = tested on: LX2; assay: Effect on Smad2/3 expression in human LX2 cells at 10 uM after 1 hr by Western blot analysis; type: functional, cell-based; method in brief: as §2
[6] = tested on: LX2; assay: Inhibition of TGF-beta1-induced decrease of Smad7 expression in human LX2 cells at 10 uM after 1 hr by Western blot analysis; type: functional, cell-based; method in brief: as §2
[7] = tested on: HSC-T6; assay: Inhibition of TGF-beta1-induced decrease of Smad7 expression in rat HSC-T6 cells at 10 uM after 1 hr by Western blot analysis; type: functional, cell-based; method in brief: as §2
[8] = tested on: HSC-T6; assay: Inhibition of TGF-beta-induced vimentin expression in rat HSC-T6 cells at 10 uM after 48 hrs by Western blot analysis; type: functional, cell-based; method in brief: as §1
[9] = tested on: LX2; assay: Inhibition of TGF-beta1-induced decrease of Smad7 expression in human LX2 cells after 1 hr by Western blot analysis; type: functional, cell-based
Method in brief: (§3)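 Serum-starved cells (24 h, no FBS) preincubated 2 h with compound at 1, 2 or 4 μM, DMSO or 10 μM SB431542. Then exposed to TGF-β1 at 10 ng/mL final for 1 h. Lysates (30 μg) immunoblotted for phospho-Smad2/3 and Smad7; membranes reprobed for total Smad2/3 and β-actin for loading.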

[10] = Cytotoxicity against rat HSC-T6 cells at up to 4 uM after 48 hrs by MTT assay; type: cell-based; settings: hsc-t6, 48 h
Method in brief: (§4)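 MTT (5 mg/mL stock) added for 4 h at 37 °C. Formazan dissolved in DMSO, OD read at 570 nm. Viability given as % of control; mean ± SEM of three independent experiments.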

[11] = tested on: LX2; assay: Inhibition of TGF-beta-induced type-1 collagen expression in human LX2 cells after 48 hrs by Western blot analysis; type: functional, cell-based
Method in brief: (§5)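 Cells at 70% confluence serum-starved 24 h (passages 18–25). Preincubated 2 h with compound (1, 2 or 4 μM), DMSO vehicle or 10 μM SB431542, then 10 ng/mL human recombinant TGF-β1 added without wash for 48 h. Whole-cell lysates (30 μg protein) run on SDS-PAGE and immunoblotted with β-actin as loading control.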

[12] = tested on: HSC-T6; assay: Inhibition of TGF-beta-induced CTGF expression in rat HSC-T6 cells after 48 hrs by Western blot analysis; type: functional, cell-based
[13] = Cytotoxicity against human L02 cells at up to 4 uM after 48 hrs by MTT assay; type: cell-based; settings: l02, 48 h; method in brief: as §4
[14] = tested on: HSC-T6; assay: Inhibition of TGF-beta1-induced decrease of Smad7 expression in rat HSC-T6 cells after 1 hr by Western blot analysis; type: functional, cell-based; method in brief: as §3
[15] = tested on: LX2; assay: Inhibition of TGF-beta-induced CTGF expression in human LX2 cells after 48 hrs by Western blot analysis; type: functional, cell-based
[16] = tested on: LX2; assay: Effect on Smad2/3 expression in human LX2 cells at 1 to 4 uM after 1 hr by Western blot analysis; type: functional, cell-based; method in brief: as §3
[17] = tested on: LX2; assay: Inhibition of TGF-beta-induced vimentin expression in human LX2 cells at 1 to 4 uM after 48 hrs by Western blot analysis; type: functional, cell-based; method in brief: as §5
[18] = tested on: HSC-T6; assay: Inhibition of TGF-beta-induced type-1 collagen expression in rat HSC-T6 cells after 48 hrs by Western blot analysis; type: functional, cell-based; method in brief: as §5
[19] = tested on: LX2; assay: Inhibition of TGF-beta-induced alpha-SMA expression in human LX2 cells at 1 to 4 uM after 48 hrs by Western blot analysis; type: functional, cell-based; method in brief: as §5
[20] = target: T1, Mothers against decapentaplegic homolog 2/homolog 3 (Homo sapiens); assay: Inhibition of TGF-beta1-induced Smad2/3 phosphorylation in human LX-2 cells after 1 hr by Western blot analysis; type: cell-based; method in brief: as §3
[21] = tested on: HSC-T6; assay: Inhibition of TGF-beta-induced alpha-SMA expression in rat HSC-T6 cells at 1 to 4 uM after 48 hrs by Western blot analysis; type: functional, cell-based; method in brief: as §5
[22] = tested on: HSC-T6; assay: Inhibition of TGF-beta-induced vimentin expression in rat HSC-T6 cells at 1 to 4 uM after 48 hrs by Western blot analysis; type: functional, cell-based; method in brief: as §5
[23] = target: T2, Mothers against decapentaplegic homolog 2/homolog 3 (Rattus norvegicus); assay: Inhibition of TGF-beta1-induced Smad2/3 phosphorylation in rat HSC-T6 cells after 1 hr by Western blot analysis; type: cell-based; method in brief: as §3
[24] = Cytotoxicity against human LX2 cells at up to 4 uM after 48 hrs by MTT assay; type: cell-based; settings: lx2, 48 h; method in brief: as §4
[25] = tested on: HSC-T6; assay: Effect on Smad2/3 expression in rat HSC-T6 cells at 1 to 4 uM after 1 hr by Western blot analysis; type: functional, cell-based; method in brief: as §3

**Q.** Which inhibition [1] does the source give for NC(=O)c1ccc(-c2nc(-c3ccccn3)c(-c3ccc4c(c3)OCO4)[nH]2)cc1 here?
**A.** The inhibition was “Active”.

**Q.** What about the inhibition [2] of the same molecule?
**A.** Its inhibition is “Dose-dependent effect”.

**Q.** And the inhibition [3]?
**A.** The inhibition was “Dose-dependent effect”.

**Q.** What about the Activity [4] of the same molecule?
**A.** Its Activity is “inactive”.

**Q.** And the Activity [5]?
**A.** The Activity was “inactive”.

**Q.** And the inhibition [6]?
**A.** The inhibition was “Dose-dependent effect”.

**Q.** What about the inhibition [7] of the same molecule?
**A.** Its inhibition is “Dose-dependent effect”.

**Q.** What about the inhibition [8] of the same molecule?
**A.** The inhibition was “Active”.

**Q.** Which results are given for CC/C=C/C=C/[C@@]1(C)OC([C@H]2[C@@H](C)C(=O)c3cc(OC)c(O)c(O)c3[C@@]2(C)O)=C(C(=O)OC)C1=O?
**A.** inhibition [9]: Dose-dependent effect; Activity [10]: Non-toxic; inhibition [11]: Dose-dependent effect; inhibition [12]: Dose-dependent effect; Activity [13]: Non-toxic; inhibition [14]: Dose-dependent effect; inhibition [15]: Dose-dependent effect; Activity [16]: inactive; inhibition [17]: Active; inhibition [18]: Dose-dependent effect; inhibition [19]: Active; inhibition [20]: Dose-dependent effect; inhibition [21]: Active; inhibition [22]: Active; inhibition [23]: Dose-dependent effect; Activity [24]: Non-toxic; Activity [25]: inactive
